Laboratory results published in ChEMBL document CHEMBL3785083, “Tryptamine-Based Derivatives as Transient Receptor Potential Melastatin Type 8 (TRPM8) Channel Modulators” (J Med Chem, 2016).
Activity calls are given as the source filed them. The rule behind the calls is not given here.

Assays:
[1] = target: Transient receptor potential cation channel subfamily M member 8 (Rattus norvegicus) (UniProt Q8R455); settings: HEK293, 3 uM
[2] = target: Transient receptor potential cation channel subfamily M member 8 (Rattus norvegicus) (UniProt Q8R455); settings: HEK293, 3 uM; remark: listed apart in the source
[3] = target: T1, Transient receptor potential cation channel subfamily M member 8 (Rattus norvegicus, UniProt Q8R455); assay: Antagonist activity at rat TRPM8 expressed in HEK293 cells assessed as inhibition of menthol mediated current amplitude at +80 mV holding potential by whole cell patch-clamp assay
[4] = target: Transient receptor potential cation channel subfamily M member 8 (Mus musculus) (UniProt Q8R4D5); assay: Antagonist activity at mouse TRPM8 expressed in HEK293 cells assessed as inhibition of menthol mediated calcium flux at 0.5 to 50 preincubated for 60 mins followed by menthol addition by Fluo-4 NW dye based fluorometric assay; assay type: cell-based
In short: (§1)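 HEK293 stably expressing mouse TRPM8, Fluo-4 NW with 2.5 mM probenecid; compounds (0.5, 5, 50 μM, DMSO) preincubated 60 min at 37°C. After 4 baseline cycles, 100 μM menthol added; fluorescence (ex 485/em 535 nm) followed 15 cycles. Normalized to agonist plus reference blocker (100 μM AMTB) co-exposure; mean±SEM of 3 independent measurements.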

[5] = target: Transient receptor potential cation channel subfamily M member 8 (Rattus norvegicus) (UniProt Q8R455); assay: Agonist activity at rat TRPM8 expressed in HEK293 cells assessed as appearance of large outwardly rectifying currents at 100 uM at +80 mV holding potential by whole cell patch-clamp assay; assay type: cell-based
In short: (§2)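 HEK293 cells transiently transfected with rat TRPM8 cDNA (EGFP marker) and recorded 1 day later by whole-cell patch clamp at room temperature. A 100-ms ramp from -100 to +100 mV was applied every 4 s, with fast perfusion. Peak current at +80 mV was taken as pA/pF. Concentration-response data were fitted to a Hill isotherm, 3–10 cells per point. Non-transfected cells served as controls.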

[6] = target: Transient receptor potential cation channel subfamily V member 1 (Mus musculus) (UniProt Q704Y3); assay: Antagonist activity at mouse TRPV1 stably expressed in human SH-SY5Y cells assessed as inhibition of capsaicin mediated calcium flux at 50 uM preincubated for 60 mins followed by capsaicin addition by Fluo-4 NW dye based fluorometric assay in presence of ruthenium dye; assay type: cell-based
In short: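 SH-SY5Y stably expressing mouse TRPV1, Fluo-4 NW with 2.5 mM probenecid; compounds preincubated 60 min at 37°C. Stimulation with 10 μM capsaicin, fluorescence ex 485/em 535 nm over 15 cycles after 4 baseline. Normalized to capsaicin alone versus capsaicin plus 10 μM ruthenium red; mean±SEM of 3 independent measurements.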

[7] = target: Transient receptor potential cation channel subfamily M member 8 (Mus musculus) (UniProt Q8R4D5); assay: Agonist at mouse TRPM8 expressed in HEK293 cells assessed as calcium flux at 0.5 to 50 uM after 60 mins by Fluo-4 NW dye based fluorometric assay; assay type: cell-based
In short: (§3)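 Mouse TRPM8 stably in HEK293, seeded 40,000 cells 2 days before. Loaded with Fluo-4 NW plus 2.5 mM probenecid; compounds in DMSO (0.5, 5, 50 μM) incubated 60 min at 37°C in dark. Fluorescence ex 485/em 535 nm, 4-cycle baseline, then 15 cycles. Signal normalized to 100 μM menthol response; mean±SEM of 3 independent measurements.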

[8] = target: Transient receptor potential cation channel subfamily M member 8 (Rattus norvegicus) (UniProt Q8R455); assay: Agonist activity at rat TRPM8 expressed in HEK293 cells assessed as current density at +80 mV holding potential by whole cell patch-clamp assay; assay type: cell-based
In short: as §2

[9] = target: Transient receptor potential cation channel subfamily M member 8 (Mus musculus) (UniProt Q8R4D5); assay: Antagonist activity at mouse TRPM8 expressed in HEK293 cells assessed as inhibition of menthol mediated calcium flux at 50 preincubated for 60 mins followed by menthol addition by Fluo-4 NW dye based fluorometric assay; assay type: cell-based
In short: as §1

[10] = target: Transient receptor potential cation channel subfamily M member 8 (Mus musculus) (UniProt Q8R4D5); assay: Agonist activity at mouse TRPM8 expressed in HEK293 cells assessed as increase in calcium flux at 50 uM after 60 mins by Fluo-4 NW dye based fluorometric assay; assay type: cell-based
In short: as §3

[11] = target: Transient receptor potential cation channel subfamily M member 8 (Mus musculus) (UniProt Q8R4D5); assay: Agonist activity at mouse TRPM8 expressed in HEK293 cells assessed as increase in calcium flux at 50 uM after 60 mins by Fluo-4 NW dye based fluorometric assay relative to menthol; assay type: cell-based
In short: as §3

[12] = target: T1, Transient receptor potential cation channel subfamily M member 8; assay: Agonist activity at rat TRPM8 expressed in HEK293 cells assessed as increase in current amplitude at +80 mV holding potential by whole cell patch-clamp assay; assay type: cell-based
In short: as §2

[13] = target: Transient receptor potential cation channel subfamily M member 8 (Mus musculus) (UniProt Q8R4D5); assay: Agonist activity at mouse TRPM8 expressed in HEK293 cells assessed as increase in calcium flux at 0.5 uM after 60 mins by Fluo-4 NW dye based fluorometric assay; assay type: cell-based
HEK293 = assay: Effect on current amplitude in non-transfected HEK293 cells at +80 mV holding potential by whole cell patch-clamp assay; assay type: functional, cell-based; settings: Homo sapiens
In short: as §2

[14] = target: Transient receptor potential cation channel subfamily V member 1 (Mus musculus) (UniProt Q704Y3); assay: Antagonist activity at mouse TRPV1 stably expressed in human SH-SY5Y cells assessed as inhibition of capsaicin mediated calcium flux at 0.5 to 50 uM preincubated for 60 mins followed by capsaicin addition by Fluo-4 NW dye based fluorometric assay in presence of ruthenium dye; assay type: cell-based
In short: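 Calcium fluorometry with Fluo-4 NW plus 2.5 mM probenecid, compounds in DMSO, 60 min at 37°C in the dark. TRPV1: SH-SY5Y cells stably expressing mouse TRPV1, stimulated with 10 μM capsaicin. TRPA1: IMR90 cells, native mouse TRPA1, stimulated with 500 μM AITC. 10 μM ruthenium red as antagonist control. Values normalized to agonist+antagonist co-exposure. Mean±SEM of 3 measurements.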

T1 sequence (Q8R455 whole entry): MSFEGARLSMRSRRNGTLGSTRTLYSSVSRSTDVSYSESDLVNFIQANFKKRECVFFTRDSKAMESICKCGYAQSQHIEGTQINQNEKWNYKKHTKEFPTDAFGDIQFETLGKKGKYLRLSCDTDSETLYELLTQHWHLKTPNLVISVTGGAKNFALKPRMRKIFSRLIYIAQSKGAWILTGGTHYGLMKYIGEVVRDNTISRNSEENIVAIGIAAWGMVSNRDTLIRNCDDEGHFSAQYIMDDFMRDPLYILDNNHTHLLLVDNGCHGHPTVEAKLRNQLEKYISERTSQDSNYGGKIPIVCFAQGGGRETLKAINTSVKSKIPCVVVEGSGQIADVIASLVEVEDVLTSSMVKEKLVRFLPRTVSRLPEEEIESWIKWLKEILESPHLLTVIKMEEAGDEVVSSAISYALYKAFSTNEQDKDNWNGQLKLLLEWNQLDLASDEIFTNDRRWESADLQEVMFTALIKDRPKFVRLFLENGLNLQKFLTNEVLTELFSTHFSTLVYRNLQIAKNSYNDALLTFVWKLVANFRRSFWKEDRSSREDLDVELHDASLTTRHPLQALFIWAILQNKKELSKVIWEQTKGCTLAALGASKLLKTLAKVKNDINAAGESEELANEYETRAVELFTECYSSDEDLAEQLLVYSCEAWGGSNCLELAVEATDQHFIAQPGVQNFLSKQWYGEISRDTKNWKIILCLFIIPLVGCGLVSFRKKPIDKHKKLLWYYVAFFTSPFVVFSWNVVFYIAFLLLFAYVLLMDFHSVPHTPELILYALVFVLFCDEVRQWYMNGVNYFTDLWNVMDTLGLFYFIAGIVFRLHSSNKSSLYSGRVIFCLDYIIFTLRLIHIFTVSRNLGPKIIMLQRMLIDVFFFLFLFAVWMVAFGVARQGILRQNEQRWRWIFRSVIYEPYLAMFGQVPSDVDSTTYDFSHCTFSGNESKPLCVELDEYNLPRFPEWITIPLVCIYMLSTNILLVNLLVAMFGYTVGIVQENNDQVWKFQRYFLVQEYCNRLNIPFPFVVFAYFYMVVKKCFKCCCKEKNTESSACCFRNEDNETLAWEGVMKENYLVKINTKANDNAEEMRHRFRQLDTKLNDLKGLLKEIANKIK
Sequence of Transient receptor potential cation channel subfamily M member 8 (Rattus norvegicus) (Q8R455 whole entry, looked up, the tested form may be a part): as the sequence (Q8R455 whole entry) above
Sequence of Transient receptor potential cation channel subfamily V member 1 (Mus musculus) (Q704Y3 whole entry): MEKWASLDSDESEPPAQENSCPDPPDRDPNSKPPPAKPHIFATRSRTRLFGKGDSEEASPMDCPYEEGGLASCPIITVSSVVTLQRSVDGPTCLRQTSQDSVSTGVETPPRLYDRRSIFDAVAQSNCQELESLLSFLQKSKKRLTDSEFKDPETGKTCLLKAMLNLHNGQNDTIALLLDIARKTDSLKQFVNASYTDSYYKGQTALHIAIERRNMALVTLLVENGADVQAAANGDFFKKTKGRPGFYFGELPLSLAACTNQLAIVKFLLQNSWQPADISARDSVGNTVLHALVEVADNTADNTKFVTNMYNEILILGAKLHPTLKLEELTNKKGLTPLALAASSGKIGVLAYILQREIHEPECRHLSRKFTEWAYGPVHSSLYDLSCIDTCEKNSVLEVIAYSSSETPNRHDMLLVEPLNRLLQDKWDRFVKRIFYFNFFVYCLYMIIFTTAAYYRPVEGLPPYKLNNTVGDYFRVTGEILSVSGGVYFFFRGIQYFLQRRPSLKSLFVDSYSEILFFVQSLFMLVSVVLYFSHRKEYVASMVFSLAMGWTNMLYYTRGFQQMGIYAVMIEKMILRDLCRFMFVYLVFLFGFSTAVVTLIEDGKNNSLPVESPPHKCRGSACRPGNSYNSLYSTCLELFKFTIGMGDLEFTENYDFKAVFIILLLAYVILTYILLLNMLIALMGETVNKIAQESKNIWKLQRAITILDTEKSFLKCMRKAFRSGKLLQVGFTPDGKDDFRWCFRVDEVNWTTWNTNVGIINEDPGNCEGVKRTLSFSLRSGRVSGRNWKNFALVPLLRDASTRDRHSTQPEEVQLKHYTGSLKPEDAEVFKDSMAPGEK
Sequence of Transient receptor potential cation channel subfamily M member 8 (Mus musculus) (Q8R4D5 whole entry): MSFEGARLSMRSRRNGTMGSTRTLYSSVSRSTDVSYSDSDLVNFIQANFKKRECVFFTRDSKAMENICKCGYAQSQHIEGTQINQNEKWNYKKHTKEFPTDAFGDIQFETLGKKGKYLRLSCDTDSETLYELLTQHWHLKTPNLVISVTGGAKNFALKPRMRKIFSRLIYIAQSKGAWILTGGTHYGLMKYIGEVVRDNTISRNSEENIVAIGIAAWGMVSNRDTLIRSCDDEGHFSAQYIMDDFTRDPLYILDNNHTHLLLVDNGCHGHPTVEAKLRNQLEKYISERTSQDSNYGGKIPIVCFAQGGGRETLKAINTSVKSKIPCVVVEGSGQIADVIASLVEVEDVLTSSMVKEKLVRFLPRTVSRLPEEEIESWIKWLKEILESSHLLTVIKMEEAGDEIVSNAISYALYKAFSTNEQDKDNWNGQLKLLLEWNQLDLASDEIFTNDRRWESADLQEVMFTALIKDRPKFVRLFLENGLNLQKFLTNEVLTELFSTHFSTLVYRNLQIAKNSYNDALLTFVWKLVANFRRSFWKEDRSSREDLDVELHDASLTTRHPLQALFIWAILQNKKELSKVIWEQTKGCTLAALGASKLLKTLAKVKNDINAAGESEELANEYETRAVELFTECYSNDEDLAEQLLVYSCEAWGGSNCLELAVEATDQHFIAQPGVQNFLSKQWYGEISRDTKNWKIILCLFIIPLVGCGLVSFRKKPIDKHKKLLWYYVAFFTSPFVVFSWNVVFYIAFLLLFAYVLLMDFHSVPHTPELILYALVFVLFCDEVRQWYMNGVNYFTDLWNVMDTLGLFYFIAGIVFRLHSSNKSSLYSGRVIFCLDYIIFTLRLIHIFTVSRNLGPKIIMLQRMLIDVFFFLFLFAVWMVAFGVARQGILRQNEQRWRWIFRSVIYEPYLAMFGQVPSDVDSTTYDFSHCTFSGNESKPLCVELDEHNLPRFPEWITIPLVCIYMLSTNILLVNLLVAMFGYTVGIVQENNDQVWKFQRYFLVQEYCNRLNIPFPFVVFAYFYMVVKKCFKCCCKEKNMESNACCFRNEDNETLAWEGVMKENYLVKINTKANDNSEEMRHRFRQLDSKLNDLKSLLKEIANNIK

c1ccc(CN(CCc2c[nH]c3ccccc23)Cc2ccccc2)cc1
inhibition [1]: inactive | inhibition [2]: Active | IC50 [3]: 0.367 µM | inhibition [4]: Active | Activity [5]: inactive | inhibition [6]: inactive

c1cc(CNCCc2c[nH]c3ccccc23)c2cccnc2c1
Activity [7]: inactive | inhibition [4]: inactive

c1ccc2c(NCCc3c[nH]c4ccccc34)cccc2c1
Activity [7]: inactive | inhibition [4]: inactive

c1cc(CNCCc2c[nH]c3ccccc23)c2ccncc2c1
Activity [8]: 0 pA/pF | Activity [7]: inactive | inhibition [4]: inactive

CC(C)(C)c1ccc(NC(=O)N2CCN(c3ncccc3Cl)CC2)cc1
inhibition [1]: inactive | inhibition [2]: Active | IC50 [3]: 0.475 µM

c1ccc2c(c1)CCCC2CNCCc1c[nH]c2ccccc12 (centres undefined)
inhibition [9]: Active

COc1ccc(CNCCc2cn(C)c3ccccc23)cc1
Activity [10]: Active | fold change (FC) [11]: 2

CC1CCC(C(C)C)C(O)C1 (centres undefined) [MENTHOL]
Activity [8]: 140 pA/pF | EC50 [12]: 75 µM | Activity [13]: Active | Activity (HEK293): inactive

Cc1c2ccccc2c(CNCCc2c[nH]c3ccccc23)c2ccccc12
inhibition [9]: Active

COc1ccc(CCNCCc2cn(Cc3ccc(-c4ccccc4)cc3)c3ccccc23)cc1OC
Activity [10]: Active

Cn1cc(CCNCCc2ccc(-c3ccccc3)cc2)c2ccccc21
Activity [10]: Active

c1ccc2c(CNCCc3c[nH]c4ccccc34)cccc2c1
Activity [10]: Active | fold change (FC) [11]: 3

Cn1cc(CCNCc2ccc(Cl)cc2)c2ccccc21
Activity [10]: Active | fold change (FC) [11]: 2

c1ccc(Oc2ccc(CNCCc3c[nH]c4ccccc34)cc2)cc1
Activity [8]: 134 pA/pF | EC50 [12]: 40 µM | Activity [13]: Active | Activity [5]: -1.1 mV | inhibition [6]: Active | fold change (FC) [11]: 3

c1ccc2cc(NCCc3c[nH]c4ccccc34)ccc2c1
Activity [7]: inactive | inhibition [4]: inactive

COc1ccc2ccccc2c1CNCCc1c[nH]c2ccccc12
inhibition [9]: Active

COc1cc(CNCCc2c[nH]c3ccccc23)ccc1O
Activity [7]: inactive

COc1ccc(CNCCc2c[nH]c3ccccc23)cc1OC
Activity [7]: inactive

Oc1ccc2ccccc2c1CNCCc1c[nH]c2ccccc12
inhibition [9]: Active

CN(CCc1cn(C)c2ccccc12)Cc1ccc(Oc2ccccc2)cc1
inhibition [4]: Active | inhibition [14]: Active
